# Screening results from PubChem.
# HUVEC prolif 384 = inhibitors of human endothelial cell proliferation; 86,000 compounds, 1.1% hits; AID 648; viability, % at 10 µM (by protocol); HUVEC proliferation, CellTiter-Glo luminescence, 72 h; stronger effect = lower value;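 active = viability at or below 30%; inactive = viability above 30%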;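 note: 100% = median luminescence of DMSO-only cell control wells on each plate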
# H69AR growth 86K = blocks growth of human H69AR lung tumor cells; H69AR lung tumor viability, ATP luminescence, 72 h; stronger effect = lower value; viability, % at 10 µM; 85,000 compounds, 6% hits; AID 598;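 active = viability at or below 40%; inactive = viability above 40%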;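 note: multidrug resistant small cell line overexpressing MRP-1 efflux transporter; 100% = mean luminescence of untreated control wells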
# ERa SRC1 pot = ER-alpha (human) coactivator binding potentiation | AID 639 | TR-FRET ERalpha-LBD/SRC-Cy5 coactivator binding, 2 h; 100 = basal binding, no effect | P03372 | coactivator binding (% of control), % at 25.6 µM | 86,000 compounds, 1.3% hits; in the data active = activity above about 200%;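 note: binding measured in presence of low estradiol as agonist stimulus; 0% = peptide alone without receptor and 100% = receptor with peptide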
# Fibroblast inh = blocks proliferation of human lung fibroblasts; LL 47 human lung fibroblast viability, ATP luminescence; stronger effect = lower value; viability, % at 10 µM; 85,000 compounds, 1.1% hits; AID 719;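 active = viability at or below 50% in the single dose screen; inactive = viability above 50%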;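 note: compound exposure lasted 72 h before the ATP readout; 100% = median luminescence of untreated cell-only wells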
#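 Assay system: human lung fibroblast line LL 47, low passage. Input: 1,150 fibroblasts seeded per well. Times: overnight cell rest, 72 h compound treatment at 37 °C. Evaluation: % viability of median cell-only signal. Technique: luminescent ATP detection, CellTiter-Glo. Control set: cell-only wells, no compound.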
# ERa coact inh = ER-alpha (human) coactivator binding inhibition | TR-FRET ER-alpha LBD / SRC-1 peptide, estradiol-bound | 86,000 compounds, 1.7% hits | inhibition, % at 25.6 µM | P03372; in the data active = inhibition above about 50%;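 note: 0% = receptor plus peptide control and 100% = peptide only without receptor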
# ERb coact inh = blocks coactivator binding to human estrogen receptor beta; TR-FRET ER-beta LBD / SRC1-Cy5 peptide binding; receptor agonist-loaded with 1 µM estradiol; inhibition, % at 25.6 µM; 86,000 compounds, 1.3% hits;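 active = compounds whose percent inhibition of the receptor-coactivator binding signal exceeds about 50% in the single-dose screen, limit read from the data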;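 note: 0% = receptor plus peptide wells without compound and 100% = peptide-only wells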
# Target sequence (Q92731 whole entry, looked up, the tested form may be a part): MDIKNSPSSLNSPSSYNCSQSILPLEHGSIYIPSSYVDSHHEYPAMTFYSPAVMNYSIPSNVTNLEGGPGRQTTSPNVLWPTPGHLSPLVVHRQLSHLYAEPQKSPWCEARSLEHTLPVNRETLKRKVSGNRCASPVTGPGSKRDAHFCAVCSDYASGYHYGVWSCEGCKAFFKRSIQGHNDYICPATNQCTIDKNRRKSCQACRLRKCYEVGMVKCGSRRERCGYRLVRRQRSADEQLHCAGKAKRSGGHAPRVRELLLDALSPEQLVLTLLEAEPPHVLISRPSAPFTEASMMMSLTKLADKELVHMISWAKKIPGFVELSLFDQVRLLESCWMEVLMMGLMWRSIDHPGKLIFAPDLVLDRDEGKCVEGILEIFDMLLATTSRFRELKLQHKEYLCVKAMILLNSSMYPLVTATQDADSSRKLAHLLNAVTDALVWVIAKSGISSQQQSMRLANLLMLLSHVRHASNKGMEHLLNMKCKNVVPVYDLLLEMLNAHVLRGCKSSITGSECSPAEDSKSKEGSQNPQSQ
# * = called active by the depositor; / = no result shown; [ ] = remark or other dose. Rows were chosen to be rich in hits. Some 9.2% of all compounds tested hit in one or more screens of this group.
SMILES,HUVEC prolif 384,H69AR growth 86K,ERa SRC1 pot,Fibroblast inh,ERa coact inh,ERb coact inh
CN(C)CCN=Cc1c(O)n(CCC2=CCCCC2)c(=O)[nH]c1=O,105,93,95,103,6,8
CN1C[C@H](CNC(=O)OCc2ccccc2)C[C@@H]2c3cccc4c3c(cn4C)C[C@H]21,3.9*,1.7*,93,76,-8,-4
O=c1[nH]c(=O)n(CCc2ccccc2)c(O)c1C=NCc1ccc2c(c1)OCO2,71,35*,267*[fluorescence artefact?],80,55*[fluorescence artefact?],36
O=C1NCCN2CCCC12 (stereo not drawn),114,101,130,98,-4,-14
CN1CSC(=S)N(C)C1,102,28*,92,99,-8,-7
Cc1ccc(S(=O)(=O)Cc2ccc(C(=O)N3CCC4(CC3)OCCO4)o2)cc1,95,102,49,88,51*,56*
CCC(CC)C1C(C#N)=C(N)Oc2c1c(=O)oc1ccccc21 (stereo not drawn),87,37*,90,88,16,0
CCCCCCn1c(=O)c(C(=O)Nc2ccncc2)c(O)c2ccccc21,63,12*,91,55,11,18
C#CCN1C(=O)C2(C(C#N)=C(N)OC(C)=C2C(=O)OCc2ccccc2)c2ccccc21 (stereo not drawn),98,30*,95,/,6,5
CC(C)c1cccc(C(C)C)c1OCCn1ccnc1,93,97,114,88,3,2
Clc1ccc(CSC(Cn2ccnc2)c2ccc(Cl)cc2Cl)cc1 (stereo not drawn),66,9.2*,68,85,1,-18
CCn1ncc(/C=C2/CC3C4CC=C5CC(O)CCC5(C)C4CCC3(C)C2=O)c1C (stereo not drawn),101,93,542*[fluorescence artefact?],106,-32,7
Cc1[nH]c2c(C(F)(F)F)cccc2c1CCN,83,18*,105,71,4,2
Cc1ccc(-c2nc(N(C)C3CCN(C)CC3)c3ccccc3n2)cc1,4.3*,2.7*,105,38*,6,1
CCOC(=O)c1c(-c2ccc(OC)cc2)oc2ccc(OC(=O)N(C)C)cc12,72,33*,105,103,-8,4
O=C1NC(=O)C(=Cc2cn(CCOc3ccc4c(c3)OCO4)c3ccccc23)C(=O)N1,53,78,131,48*,84*[fluorescence artefact?],60*[fluorescence artefact?]
COc1ccc2c(c1OC)C(=O)OC2c1c(O)n(Cc2ccc(F)cc2)c(=O)[nH]c1=O (stereo not drawn),92,105,133,92,-17,8
Clc1ccc(COC(Cn2ccnc2)c2ccc(Cl)cc2Cl)cc1 (stereo not drawn),9.2*,26*,67,78,8,3
O=C(c1cccs1)c1cn(Cc2ccccc2Cl)c2ccccc12,93,34*,111,92,-7,2
CC(N=Cc1c(O)[nH]c(=O)[nH]c1=O)c1ccccc1 (stereo not drawn),87,84,90,106,8,7
COCCNC(=O)c1c(N)n(CCC(C)C)c2nc3ccccc3nc12,71,15*,91,102,2,3
Nc1ccccc1N=Cc1c(O)n(CCC2=CCCCC2)c(=O)[nH]c1=O,68,/,140,90,57*,30
CN(C)C(=O)On1c(-c2ccccc2)nc2ccc(Cl)cc21,98,38*,100,90,0,-14
O=C1C2(c3ccccc3)CN3CN(C2)CC1(c1ccccc1)C3,95,86,104,93,0,-8
CC[C@@H](CO)NC(=O)[C@@H]1C=C2c3cccc4c3c(cn4C)C[C@H]2N(C)C1,95,102,43,98,27,51*[fluorescence artefact?]
SMILES,HUVEC prolif 384,H69AR growth 86K,ERa SRC1 pot,Fibroblast inh,ERa coact inh,ERb coact inh
CC1(C)CN=C(NCc2ccccc2Cl)S1,85,94,116,97,-4,1
CCCCn1c(=O)c(C(=O)NCc2ccncc2)c(O)c2ccccc21,123,75,89,100,8,-5
CCC(=NCc1ccc(F)cc1)c1c(O)n(C)c(=O)n(C)c1=O,92,/,115,98,-10,-3
FC(F)(F)c1ccc2c(c1)ncn2C1CCN(Cc2nnnn2C2CCCCC2)CC1,85,37*,110,96,-8,-11
O=C1C2CCCN2C(c2cccnc2)N1c1nccs1 (stereo not drawn),98,92,125,95,0,-1
CN1/C(=C\C=C\C2=[N+](C)c3ccc4ccccc4c3C2(C)C)C(C)(C)c2ccccc21,2.0*,0.1*,132,1.6*,26,-12
CCCSP1(=S)NCCCO1 (stereo not drawn),101,96,132,93,-13,-10
N#Cc1c(/N=C/c2c(O)n(Cc3ccco3)c(=O)[nH]c2=O)sc2c1CCCC2,96,87,86,103,45,75*
COc1ccc(CCC(=O)N2CCC3(CC2)OCCO3)cc1,93,97,147,104,-12,-5
CC(C)CCn1c(N)c(C(=O)NCc2cccs2)c2nc3ccccc3nc21,66,44,96,86,3,16
CCCCn1c(O)c(C(C)=NC(Cc2c[nH]c3ccccc23)C(=O)OC)c(=O)[nH]c1=O (stereo not drawn),74,87,99,101,1,5
CCOC(=O)N1CCN(C(C)C(=O)c2c[nH]c3ccccc23)CC1 (stereo not drawn),96,98,137,104,-11,-12
CCOc1ccccc1-n1c(O)c(C=NCCCN(CC)CC)c(=O)[nH]c1=O,95,96,101,108,2,2
CCCC(C)C(=O)NC1CCSC1=O (stereo not drawn),107,92,111,106,1,0
CCC(=NCc1ccco1)c1c(O)n(C2CCCCC2)c(=O)[nH]c1=O,102,32*,98,99,-9,-9
Cc1c(C(=O)N2CCC3(CC2)OCCO3)sc2ncnc(N3CCN(c4ccccn4)CC3)c12,66,69,104,91,-8,-9
COc1ccc(-c2nc3ccccc3n2OC(=O)N(C)C)cc1,89,64,101,96,-2,-12
O=C1NC(=O)C2(Cc3ccccc3N3CCOCC32)C(=O)N1c1ccccc1 (stereo not drawn),72,19*,107,94,-2,-7
CCCCCCn1c(O)c(C=NC2CCCCC2N)c(=O)[nH]c1=O (stereo not drawn),5.0*,29*,85,81,-16,-4
NS(=O)(=O)c1ccc(N=Cc2c(O)n(C3CCCCC3)c(=O)n(C3CCCCC3)c2=O)cc1,1.8*,0.9*,103,39*,7,3
Cc1nc2cc(C(F)(F)F)ccc2n1C1CCN(Cc2nnnn2Cc2cccs2)CC1,89,77,113,94,2,13
